The text below walks through data of ChEMBL document CHEMBL1152967, “Scalarane-based sesterterpenoid RCE-protease inhibitors isolated from the Indonesian marine sponge Carteriospongia foliascens” (J Nat Prod, 2009).

In assay [1] the test system is LoVo. As to the kind of experiment: Cytotoxicity against human LoVo cells harboring mutated K-Ras after 3 days. It counts as functional, cell-based. As to conditions: 72 h.
In assay [2] the target is T1, CAAX prenyl protease 2 (Homo sapiens, UniProt Q9Y256).
T1 sequence (Q9Y256 whole entry): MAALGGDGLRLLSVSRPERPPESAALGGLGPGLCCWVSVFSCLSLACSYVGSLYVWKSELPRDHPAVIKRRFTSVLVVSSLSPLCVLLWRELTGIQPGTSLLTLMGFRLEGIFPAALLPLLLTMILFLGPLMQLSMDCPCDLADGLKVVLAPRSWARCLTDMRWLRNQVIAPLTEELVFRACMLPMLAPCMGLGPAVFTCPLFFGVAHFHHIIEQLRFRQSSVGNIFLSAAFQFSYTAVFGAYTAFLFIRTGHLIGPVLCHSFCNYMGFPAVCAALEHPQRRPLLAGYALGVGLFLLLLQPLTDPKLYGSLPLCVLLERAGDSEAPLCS
As to the kind of experiment: Inhibition of human RCE1. The procedure, abridged: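 Substrate was a fluorescent-labeled peptide from the carboxy terminus of farnesylated K-Ras. Cleavage was analyzed by reversed-phase HPLC. IC50 is reported in µg/mL.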

The test system of assay [3] is PC-3. Kind of assay: Cytotoxicity against human PC3 cells harboring mutated PTEN and p53 after 3 days. It counts as functional, cell-based. The following applies: PC-3, 72 h.
Assay [4] concerns Caco-2. As to the kind of experiment: Cytotoxicity against human Caco-2 cells harboring wild type Ras after 3 days. It counts as functional, cell-based. As to conditions: Caco-2, 72 h.
The nature of assay [5]: Cytotoxicity against human MDA468 cells harboring mutated PTEN and p53 after 3 days. It counts as functional, cell-based. The following applies: MDA-MB-468, 72 h.

≈ marks a conversion by molar mass, not a printed value.

Broadly, the IC50 is the concentration that gives 50% inhibition. High values mean a need for much substance, low ones inhibition by little substance.

Turning to `CCO[C@@H]1C[C@H]2[C@]3(C)CC[C@H]4[C@@](C)(CC)CCC[C@]4(C)[C@H]3C[C@H](OC(=O)CC(O)C(C)C)[C@]2(C)C2=C1C(C)(O)OC2=O` (stereo not given in full), the IC50 in assay [1] is 2.9 µg/mL (≈ 4.93 µM); in assay [2], 7.31 µM; in assay [3] it was 3.2 µg/mL (≈ 5.43 µM); in assay [4], 4.2 µg/mL (≈ 7.13 µM); in assay [5] it was 4.4 µg/mL (≈ 7.47 µM).
`CCC(O)CC(=O)O[C@H]1C[C@@H]2[C@@]3(C)CCC[C@](C)(CC)[C@@H]3CC[C@@]2(C)[C@@H]2C=CC3=C(C(=O)OC3(C)O)[C@@]12C` (stereo not given in full): the IC50 was 3.4 µg/mL (≈ 6.43 µM) in assay [1]; 17 µM in assay [2]; 3.7 µg/mL (≈ 7 µM) in assay [3]; 6.2 µg/mL (≈ 11.7 µM) in assay [4]; greater than 10 µg/mL in assay [5].
In the case of `CCC(O)CC(=O)O[C@H]1C[C@H]2[C@@](C)(CC[C@H]3[C@@](C)(CC)CCC[C@]23C)[C@@H]2C[C@@H](O)C(C(C)=O)=C[C@@]12C` (stereo not given in full), the IC50 in assay [1] was greater than 10 µg/mL; in assay [2], greater than 199 µM; in assay [3], greater than 10 µg/mL; in assay [4], greater than 10 µg/mL; in assay [5], greater than 10 µg/mL.
In the case of `CC[C@@]1(C)CCC[C@]2(C)[C@H]3C[C@H](OC(=O)CC(O)C(C)C)[C@]4(C)C=C(C(C)=O)[C@H](O)C[C@H]4[C@]3(C)CC[C@@H]12` (stereo not given in full), the IC50 in assay [1] was 7.6 µg/mL (≈ 14.7 µM); in assay [2], 73.5 µM; in assay [3], 3.8 µg/mL (≈ 7.35 µM); in assay [4], 3.4 µg/mL (≈ 6.58 µM); in assay [5], 9.5 µg/mL (≈ 18.4 µM).
